# “And” between values parts separate entries of the source, which are not always exact repeats. Identical values can stand only once.
# Key:
# [1] = previously observed; cited from earlier work
# [2] = test system: glycine levels in the rat cerebrospinal fluid (CSF); experiment: Glycine in rat CSF after single oral dose; assay type: in vivo; conditions: 90 min
# Summary of the method: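 Male Wistar rats were acclimatised 1 h in the test room, then dosed orally once with vehicle (0.5% Natrosol, 0.01% Tween-80) or 0.2, 0.6 or 2 mg/kg (n = 8 each). After 90 min, CSF was drawn by cisterna magna puncture under anaesthesia and frozen at −70°C. Glycine was quantified by LC-MS/MS. Data are mean ± SEM, compared with vehicle by one-way ANOVA with Dunnett's test.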
# glycine in CSF = experiment: Phase I pharmacodynamics: glycine in CSF; assay type: in vivo, human; conditions: for E 14, increase in glycine in CSF from baseline at 14 hours: 14 h after first dose; for E 14, increase in glycine in CSF from baseline at 14 hours / E max, maximum increase in glycine in CSF from baseline / Ratio of AUECdiff, 0–14 (glycine in CSF) / E 312, increase in glycine in CSF from baseline at 312 hours: mean (SD); for E max, maximum increase in glycine in CSF from baseline / Ratio of AUECdiff, 0–14 (glycine in CSF): after first dose; for E 312, increase in glycine in CSF from baseline at 312 hours: before last dose (steady state trough)
# Summary of the method: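 Healthy male volunteers took 5, 10, 25 or 50 mg orally each morning for 14 days in sequential ascending groups. CSF was drawn by lumbar catheter: three predose samples ~30 min apart, then hourly to 14 h after the first dose. A single lumbar puncture was taken before the day-14 dose. Glycine was measured by validated HPLC-MS/MS as its Marfey's derivative and expressed as % change from baseline (mean of three predose values).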
# GlyT1 = molecular target: T1, GlyT1 (Rattus norvegicus, UniProt P28572); experiment: Inhibition of [3H]-glycine uptake in rat primary cortical neurons; assay type: cell-based; conditions: IC50, inhibition of [3H]-glycine uptake, mean
# T1 sequence (P28572 1-638): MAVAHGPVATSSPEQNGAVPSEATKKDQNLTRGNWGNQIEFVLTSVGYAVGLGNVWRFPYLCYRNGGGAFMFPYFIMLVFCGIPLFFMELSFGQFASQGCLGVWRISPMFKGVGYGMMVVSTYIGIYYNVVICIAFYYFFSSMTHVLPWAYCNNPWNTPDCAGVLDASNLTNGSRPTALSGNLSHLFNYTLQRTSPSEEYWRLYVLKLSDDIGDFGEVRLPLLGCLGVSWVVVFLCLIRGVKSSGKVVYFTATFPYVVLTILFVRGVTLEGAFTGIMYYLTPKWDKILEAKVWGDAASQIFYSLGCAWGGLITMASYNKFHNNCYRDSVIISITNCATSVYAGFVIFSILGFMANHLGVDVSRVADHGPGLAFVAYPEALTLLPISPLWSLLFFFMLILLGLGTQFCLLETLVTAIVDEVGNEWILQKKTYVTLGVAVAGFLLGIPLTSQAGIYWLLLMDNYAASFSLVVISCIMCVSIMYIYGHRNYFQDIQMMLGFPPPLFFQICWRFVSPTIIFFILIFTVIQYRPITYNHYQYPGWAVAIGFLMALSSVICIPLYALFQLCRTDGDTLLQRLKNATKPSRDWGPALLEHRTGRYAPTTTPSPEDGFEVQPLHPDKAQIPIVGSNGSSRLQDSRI
# Summary of the method: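 Cortical neurons from E18 rats were differentiated in vitro for 7, 11 or 18 days, then run as a scintillating-plate uptake assay: 20 min incubation, inhibitor 0.9–3000 nM in HBSS with 5 mM alanine, and 200 nM [3H]glycine (0.01 mCi/mL) with counting over 57 min. IC50s came from four-parameter fits per experiment and were then averaged.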
# human GlyT2 = molecular target: T2, human GlyT2 (Homo sapiens, UniProt Q9Y345); experiment: Inhibition of [3H]-glycine uptake in HEK cells overexpressing human GlyT2; assay type: cell-based
# T2 sequence (Q9Y345 1-797): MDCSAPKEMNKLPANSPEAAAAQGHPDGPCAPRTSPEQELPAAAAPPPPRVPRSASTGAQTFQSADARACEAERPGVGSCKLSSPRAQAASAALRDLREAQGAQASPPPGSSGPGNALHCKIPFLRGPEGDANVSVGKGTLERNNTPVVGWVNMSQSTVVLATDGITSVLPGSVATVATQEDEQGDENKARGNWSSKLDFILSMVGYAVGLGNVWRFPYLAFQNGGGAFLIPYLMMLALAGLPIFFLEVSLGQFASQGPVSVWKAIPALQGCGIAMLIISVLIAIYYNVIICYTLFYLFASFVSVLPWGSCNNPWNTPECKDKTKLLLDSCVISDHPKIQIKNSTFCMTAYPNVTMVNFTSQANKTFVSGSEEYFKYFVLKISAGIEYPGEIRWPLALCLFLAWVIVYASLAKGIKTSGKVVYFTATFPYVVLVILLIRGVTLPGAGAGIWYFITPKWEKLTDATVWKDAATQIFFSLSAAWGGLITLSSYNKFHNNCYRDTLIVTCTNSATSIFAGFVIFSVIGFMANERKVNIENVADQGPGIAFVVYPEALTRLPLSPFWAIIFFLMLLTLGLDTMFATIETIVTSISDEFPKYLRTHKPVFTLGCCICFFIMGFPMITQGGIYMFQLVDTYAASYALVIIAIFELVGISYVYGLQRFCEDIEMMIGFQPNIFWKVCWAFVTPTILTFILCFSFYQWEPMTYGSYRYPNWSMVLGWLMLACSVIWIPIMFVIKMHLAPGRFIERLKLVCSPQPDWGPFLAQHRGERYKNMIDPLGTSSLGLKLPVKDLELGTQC
# Summary of the method: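 HEK cells overexpressing human GlyT2 were grown on scintillating microplates and incubated 20 min with inhibitor at 0.9–3000 nM in HBSS containing 5 mM alanine. Uptake was started with 250 nM [3H]glycine (0.0125 mCi/mL), and counting ran immediately over 57 min. IC50 came from a four-parameter log(inhibitor)-response fit.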
compound,measurement,setting,value
C[C@@H](Oc1ccc(S(C)(=O)=O)cc1C(=O)N1C[C@@H]2C[C@]2(c2cc(C(F)(F)F)on2)C1)C(F)(F)F [BI 425809],Attainment of steady state after administration,[1],≤ 8 days
same,Half-life,[1],~ 40 hours
same,Increase of glycine CSF levels relative to vehicle,"[2]; 0.2 mg/kg single oral dose, not significant",30%
same,Increase of glycine CSF levels relative to vehicle,"[2]; 0.6 mg/kg single oral dose, P < 0.05",61%
same,Increase of glycine CSF levels relative to vehicle,"[2]; 2 mg/kg single oral dose, P < 0.01",78%
same,"E 14, increase in glycine in CSF from baseline at 14 hours","glycine in CSF; 5 mg, N = 6",18.0 (32.1) %
same,"E max, maximum increase in glycine in CSF from baseline","glycine in CSF; 5 mg, N = 6",35.3 (26.4) %
same,"Ratio of AUECdiff, 0–14 (glycine in CSF)","glycine in CSF; 5 mg, N = 6",16.0 (17.4) %
same,"E 312, increase in glycine in CSF from baseline at 312 hours","glycine in CSF; 10 mg once daily, N = 4",57% and 57.0 (48.3) %
same,"E 14, increase in glycine in CSF from baseline at 14 hours","glycine in CSF; 10 mg, N = 6",39.8 (14.5) %
same,"E max, maximum increase in glycine in CSF from baseline","glycine in CSF; 10 mg, N = 6",62.3 (15.3) %
same,"Ratio of AUECdiff, 0–14 (glycine in CSF)","glycine in CSF; 10 mg, N = 6",37.0 (12.1) %
same,"E 312, increase in glycine in CSF from baseline at 312 hours","glycine in CSF; 25 mg once daily, N = 6",38% and 37.9 (45.8) %
same,"E 14, increase in glycine in CSF from baseline at 14 hours","glycine in CSF; 25 mg, N = 6",60.9 (60.7) %
same,"Ratio of AUECdiff, 0–14 (glycine in CSF)","glycine in CSF; 25 mg, N = 6",53.0 (30.5) %
same,"E max, maximum increase in glycine in CSF from baseline","glycine in CSF; 25 mg, N = 8",136 (107) %
same,"E 312, increase in glycine in CSF from baseline at 312 hours","glycine in CSF; 50 mg once daily, N = 5",123% and 123 (52.5) %
same,"E 14, increase in glycine in CSF from baseline at 14 hours","glycine in CSF; 50 mg, N = 5",50.6 (33.8) %
same,"E max, maximum increase in glycine in CSF from baseline","glycine in CSF; 50 mg, N = 5",91.9 (89.9) %
same,"Ratio of AUECdiff, 0–14 (glycine in CSF)","glycine in CSF; 50 mg, N = 5",47.0 (35.3) %
same,Time at which CSF glycine levels reached their maximum,"glycine in CSF; healthy volunteers, single oral doses, over dose groups",6 to 10 h
same,IC50,GlyT1,5.2 ± 1.2 nM
same,IC50,human GlyT2,> 10000 nM
